Measured values from ChEMBL document CHEMBL1157826 (J Med Chem, 2010).
The source made the active and inactive calls. The rule behind the calls is not given here.

Key:
Mus musculus [1] = experiment: Toxicity in BALB/c mouse xenografted with Mcl-1 overexpressing human M2182 cells at 10 to 25 mg/mg, ip administered 9 times every 2 days; format: organism-based; settings: in vivo, 48 h
Outline: (§1)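 Athymic nude male mice bearing bilateral s.c. M2182-Luc tumors (~75 mm3) received i.p. doses every 2 days, nine injections in all, in ethanol/Cremophor EL/saline 10:10:80 (500 μL). At least five animals per group. Tolerability was judged by signs of toxicity over the course of treatment.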

Mus musculus [2] = experiment: Reduction of Bcl-2 accumulation in human Bcl2 expressing B6 transgenic mouse assessed as induction of spleen shrinkage at 42 mg/kg, ip administered as single dose after 24 hrs; format: functional; parameters: scale not given: the % may be the effect or the level left; settings: route intraperitoneal
Outline: (§2)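 Age- and sex-matched B6 transgenic mice (human BCL-2 minigene fused to the IgH locus/enhancer, not yet lymphomatous; two per compound) received a single i.p. dose in 500 μL ethanol/Cremophor EL/saline 10:10:80. Controls received vehicle alone. Mice were killed with Avertin 24 h later and spleens weighed. Shrinkage was expressed as percent reduction versus controls.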

[3] = (§3) Metabolic stability in rat liver microsomes at 4 uM after 40 mins by LC/MS/MS analysis; format: ADME, Microsome; settings: liver microsomes, read-out: Stability
Outline: (§4)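 Test compounds were incubated in rat liver microsomal preparations for 40 min, and the fraction of compound remaining or degraded was reported.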

Mus musculus [4] = experiment: Reduction of Bcl-2 accumulation in human Bcl2 expressing B6 transgenic mouse assessed as reduction in spleen weight at 42 mg/kg, ip administered as single dose after 24 hrs; format: functional; settings: route intraperitoneal; for inhibition in vivo at 42 mg/kg: Mus musculus, B6, Spleen, ip, 24 h; outline: as §2
Mus musculus [5] = experiment: Toxicity in BALB/c mouse xenografted with Mcl-1 overexpressing human M2182 cells at 1 to 5 mg/mg, ip administered 9 times every 2 days; format: organism-based; settings: in vivo, 48 h; outline: as §1
[6] = Chemical stability at 10 mmol/L after 80 days at 42 degC by LC/MS/MS analysis; format: physicochemical; settings: 1920 h, 10000 µM
[7] = Chemical stability at 10 mmol/L after 80 days at 37 degC by LC/MS/MS analysis; format: physicochemical; settings: 1920 h, 10000 µM
[8] = Antitumor activity against Mcl-1 overexpressing human M2182 cells xenografted in BALB/c mouse assessed as inhibition of tumor growth at 3 mg/kg, ip administered 9 times every 2 days; format: functional; parameters: scale not given: the % may be the effect or the level left; settings: route intraperitoneal
Outline: (§5)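 Dosing started at visible tumors of ~75 mm3 (~5–6 days): i.p. every 2 days, nine injections in all, in ethanol/Cremophor EL/saline 10:10:80 (500 μL). Vehicle controls were used, with at least five mice per group. Tumors were followed by luciferin (150 mg/kg i.p.) bioluminescence imaging and excised at study end.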

[9] = Chemical stability at 10 mmol/L after 80 days at -20 degC by LC/MS/MS analysis; format: physicochemical; settings: 1920 h, 10000 µM
Liver microsomes = experiment: as §3; format: ADME, Microsome; settings: microsomes, 40 min, 4 µM; outline: as §4
[10] = Chemical stability at 10 mmol/L after 80 days at 21 degC by LC/MS/MS analysis; format: physicochemical; settings: 1920 h, 10000 µM
M2182 [11] = experiment: Antitumor activity against Mcl-1 overexpressing human M2182 cells xenografted in BALB/c mouse assessed as reduction of tumor size at 10 mg/kg, ip administered 9 times every 2 days; format: functional, organism-based; parameters: dose 10 mg/kg; outline: as §5
M2182 [12] = experiment: Antitumor activity against Mcl-1 overexpressing human M2182 cells xenografted in BALB/c mouse assessed as reduction of tumor size at 25 mg/kg, ip administered 9 times every 2 days; format: functional, organism-based; parameters: dose 25 mg/kg; outline: as §5
MEF [13] = experiment: Induction of apoptosis in Bak/Bax double knockout MEF at […] after 24 hrs by FITC-conjugated annexin V and propidium iodide staining-based FACS analysis; format: functional, cell-based; settings: Mus musculus
Outline: (§6)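 Next day, compound was added at final 0, 2.5, 5.0, 7.5, 10 and 30 μM. The following day, floating and trypsinized adherent cells were pooled and stained with Annexin V-FITC/PI. Cells negative for both were scored viable by flow cytometry.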

M2182 [14] = experiment: Antitumor activity against Mcl-1 overexpressing human M2182 cells xenografted in BALB/c mouse assessed as complete inhibition of tumor growth at 25 mg/kg, ip administered 9 times every 2 days; format: functional, organism-based; parameters: dose 25 mg/kg; outline: as §5
BP3 = experiment: Induction of apoptosis in human BP3 cells after 1 to 2 days by FITC-conjugated annexin V and propidium iodide staining-based FACS analysis; format: functional, cell-based
MEF [15] = experiment: Induction of apoptosis in Bak/Bax double knockout MEF at 30 uM after 24 hrs by FITC-conjugated annexin V and propidium iodide staining-based FACS analysis; format: functional; settings: Mus musculus; outline: as §6
MEF [16] = experiment: Induction of apoptosis in MEF expressing wild type Bcl-2 protein at 30 uM after 24 hrs by FITC-conjugated annexin V and propidium iodide staining-based FACS analysis; format: functional, cell-based; settings: Mus musculus; outline: as §6
Bcl-2-like protein 1 = Bcl-2-like protein 1 (Homo sapiens, UniProt Q07817); experiment: Displacement of FITC-labeled Bak BH3 peptide from Bcl-XL after 30 mins by fluorescence polarization assay
Chain of Bcl-2-like protein 1 (Q07817 whole entry): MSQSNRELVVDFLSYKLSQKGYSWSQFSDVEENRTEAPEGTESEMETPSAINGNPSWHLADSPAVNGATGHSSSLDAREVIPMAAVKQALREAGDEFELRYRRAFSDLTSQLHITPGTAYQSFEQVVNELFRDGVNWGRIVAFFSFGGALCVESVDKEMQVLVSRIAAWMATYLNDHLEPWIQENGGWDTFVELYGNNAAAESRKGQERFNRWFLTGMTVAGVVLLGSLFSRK

M2182 [17] = experiment: Antitumor activity against Mcl-1 overexpressing human M2182 cells xenografted in BALB/c mouse assessed as reduction of tumor size at 1 to 5 mg/kg, ip administered 9 times every 2 days; format: functional, organism-based; outline: as §5
M2182 [18] = experiment: Antitumor activity against Mcl-1 overexpressing human M2182 cells xenografted in BALB/c mouse assessed as complete inhibition of tumor growth at 5 mg/kg, ip administered 9 times every 2 days; format: functional, organism-based; parameters: dose 5 mg/kg; outline: as §5

With Cc1cc2c(C(=O)NC[C@H](C)c3ccccc3)c(O)c(O)cc2c(O)c1-c1c(C)cc2c(C(=O)NC[C@H](C)c3ccccc3)c(O)c(O)cc2c1O [1,1',6,6',7,7'-HEXAHYDROXY-3,3'-DIMETHYL-N5-((R)-2-PHENYLPROPYL)-N5'-((R)-2-PHENYLPROPYL)-2,2'-BINAPHTHYL-5,5'-DICARBOXAMIDE (ATROPISOMERIC MIX)] the Activity (Mus musculus [1]) was “Non-toxic”, the Activity (Mus musculus [2]; 42 mg/kg) was “<=40%” and the remaining at 40 min, 4 µM [3] was 28%. The “inhibition (INH)” value (Mus musculus [4]; 42 mg/kg) was “<=20%”.

With Cc1cc2c(C(=O)NC[C@H](C)c3ccccc3)c(O)c(O)cc2c(O)c1-c1c(C)cc2c(C(=O)NC[C@H](C)c3ccccc3)c(O)c(O)cc2c1O (single isomer, unassigned; atropisomer) [listing 1 of 2 here] the Activity (Mus musculus [5]) was “Non-toxic”, the Stability [6] was “Stable” and the Stability [7] was “Stable”. The Activity [8] was 40%, the Stability [9] was “Stable” and the Activity (Mus musculus [2]; 42 mg/kg) was 65%. The Stability (Liver microsomes) was 41%, the inhibition in vivo at 42 mg/kg (Mus musculus [4]) was over 30% and the Stability [10] was “Stable”.

With Cc1cc2c(C(=O)NCC(C)c3ccccc3)c(O)c(O)cc2c(O)c1-c1c(C)cc2c(C(=O)NCC(C)c3ccccc3)c(O)c(O)cc2c1O (racemic) the Activity (M2182 [11]) was “inactive”, the Activity (M2182 [12]) was “Active” and the Activity (MEF [13]) was “Active”. The Activity (M2182 [14]) was “Active” and the Activity (Mus musculus [1]) was “Non-toxic”.

In the case of Cc1cc2c(C(=O)NC[C@@H](C)c3ccccc3)c(O)c(O)cc2c(O)c1-c1c(C)cc2c(C(=O)NC[C@@H](C)c3ccccc3)c(O)c(O)cc2c1O (single isomer, unassigned; atropisomer) [listing 1 of 2 here], the Stability [6] is reported as “Stable”, the Stability [7] is reported as “Stable” and the Stability [9] is reported as “Stable”. For the same molecule, the Activity (Mus musculus [2]) was “<=40%”, the Stability (Liver microsomes) was 42% and the inhibition in vivo at 42 mg/kg (Mus musculus [4]) was at most 20%. For the same molecule, the Stability [10] was “Stable”.

With Cc1cc2c(C(=O)NC[C@@H](C)c3ccccc3)c(O)c(O)cc2c(O)c1-c1c(C)cc2c(C(=O)NC[C@@H](C)c3ccccc3)c(O)c(O)cc2c1O (single isomer, unassigned; atropisomer) [listing 2 of 2 here] the Activity (BP3) was “Dose-dependent effect”.

With Cc1cc2c(C(=O)NC[C@@H](C)c3ccccc3)c(O)c(O)cc2c(O)c1-c1c(C)cc2c(C(=O)NC[C@@H](C)c3ccccc3)c(O)c(O)cc2c1O [(S)-1',6,6',7,7'-HEXAHYDROXY-3,3'-DIMETHYL-N5-((S)-2-PHENYLPROPYL)-N5'-((S)-2-PHENYLPROPYL)-2,2'-BINAPHTHYL-5,5'-DICARBOXAMIDE (ATROPISOMERIC MIX)] the remaining at 40 min, 4 µM [3] was 41%.

For Cc1cc2c(C(=O)NC[C@H](C)c3ccccc3)c(O)c(O)cc2c(O)c1-c1c(C)cc2c(C(=O)NC[C@H](C)c3ccccc3)c(O)c(O)cc2c1O, the Activity (BP3) was “Dose-dependent effect”.

In the case of Cc1cc2c(C(=O)NC[C@@H](C)c3ccccc3)c(O)c(O)cc2c(O)c1-c1c(C)cc2c(C(=O)NC[C@@H](C)c3ccccc3)c(O)c(O)cc2c1O, the Activity (MEF [15]) is reported as “Active”, the Activity (BP3) is reported as “Dose-dependent effect” and the Activity (MEF [16]) is reported as “Active”.

Cc1cc2c(C(C)C)c(O)c(O)c(C=O)c2c(O)c1-c1c(C)cc2c(C(C)C)c(O)c(O)c(C=O)c2c1O [GOSSYPOL] showed an IC50 (Bcl-2-like protein 1) of 540 nM.

For Cc1cc2c(C(=O)NC[C@H](C)c3ccccc3)c(O)c(O)cc2c(O)c1-c1c(C)cc2c(C(=O)NC[C@H](C)c3ccccc3)c(O)c(O)cc2c1O (single isomer, unassigned; atropisomer) [listing 2 of 2 here], the Activity (BP3) was “Dose-dependent effect”, the Activity (MEF [16]) was “Active” and the Activity (M2182 [17]) was “Active”. The Activity (M2182 [18]) was “Active”.
